From ChEMBL document CHEMBL3272274, “Optical resolution of (+/-)-2,5-dimethyl-2'-hydroxy-9alpha- and -9beta-propyl-6,7-benzomorphans and their pharmacological properties” (J Med Chem, 1976) come the findings set out here.

Data set [1] relates to Rhesus monkey. The data set can be described thus: Toxicity in monkey assessed as myoclonic jerks at 6 mg/kg, sc. The data set is classed as organism-based, Macaca mulatta. The arrangement: dose 6 mg/kg, route subcutaneous. The note with it: in vivo.
Data set [2] relates to Mus musculus. The data set is described as follows: Analgesic activity in sc dosed mouse by Eddy hot-plate assay. Type of data set: functional.
For data set [3], the system named is Mus musculus. The data set is described as follows: Analgesic activity in sc dosed mouse by Nilsen assay. Type of data set: functional.
Data set [4] deals with Mus musculus. The data set can be described thus: Analgesic activity in po dosed mouse by Nilsen assay. Type of data set: functional. In short, it runs like this: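 Mouse analgesia by the Nilsen test with oral dosing. The ED50 is reported in mg/kg with confidence limits in parentheses.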
Data set [5] deals with Rhesus monkey. The data set can be described thus: Physical dependence capacity in monkey assessed as single dose suppression of morphine withdrawal syndrome at 0.5 to 16 mg/kg. Type of data set: ADME, organism-based, Macaca mulatta. Details: dose 0.5-16 mg/kg. The following applies: in vivo.
Data set [6] concerns Rhesus monkey. The data set is described as follows: Toxicity in monkey assessed as increase spontaneous movement at 10 mg/kg for 1 to 2 hrs. The data set is classed as organism-based, Macaca mulatta. The arrangement: dose 10 mg/kg. The following applies: in vivo.
The test system of data set [7] is Rhesus monkey. The data set is described as follows: Physical dependence capacity in monkey assessed as precipitation of morphine-induced abstinence at 10 mg/kg. Details: dose 10 mg/kg. The following applies: in vivo. Type of data set: ADME, organism-based, Macaca mulatta.
In data set [8] the test system is Rhesus monkey. The data set is described as follows: Physical dependence capacity in monkey assessed as single dose suppression of morphine withdrawal syndrome at 5 to 10 mg/kg. The note with it: in vivo. Details: dose 5-10 mg/kg. The data set is classed as ADME, organism-based, Macaca mulatta.
Data set [9] has as its system Rhesus monkey. The data set is described as follows: Physical dependence capacity in monkey assessed as precipitation of morphine-induced abstinence at 0.5 to 16 mg/kg. Type of data set: ADME, organism-based, Macaca mulatta. The arrangement: dose 0.5-16 mg/kg. The following applies: in vivo.
The subject of data set [10] is Rhesus monkey. The data set is described as follows: Toxicity in monkey assessed as tremors at 10 mg/kg for 1 to 2 hrs. The data set is classed as organism-based, Macaca mulatta. Details: dose 10 mg/kg. The note with it: in vivo.
The test system of data set [11] is Rhesus monkey. The data set can be described thus: Toxicity in monkey assessed as pupil dilation at 10 mg/kg for 1 to 2 hrs. Type of data set: organism-based, Macaca mulatta. The arrangement: dose 10 mg/kg. The following applies: in vivo.
For data set [12], the system named is Rhesus monkey. The data set can be described thus: Toxicity in monkey assessed as muscle rigidity at 10 mg/kg for 1 to 2 hrs. The data set is classed as organism-based, Macaca mulatta, Muscle tissue. The arrangement: dose 10 mg/kg. The following applies: in vivo.
The subject of data set [13] is Rhesus monkey. The data set is described as follows: Toxicity in monkey assessed as irritable behavior at 10 mg/kg for 1 to 2 hrs. Type of data set: organism-based, Macaca mulatta. Details: dose 10 mg/kg. The note with it: in vivo.
For data set [14], the system named is Rhesus monkey. The data set is described as follows: Toxicity in monkey at 0.5 to 16 mg/kg. Type of data set: organism-based, Macaca mulatta. The note with it: in vivo. The arrangement: dose 0.5-16 mg/kg.
Data set [15] relates to Rhesus monkey. The data set can be described thus: Toxicity in monkey assessed as apprehensive behavior at 10 mg/kg for 1 to 2 hrs. The data set is classed as organism-based, Macaca mulatta. Details: dose 10 mg/kg. The following applies: in vivo.
Data set [16] concerns Rhesus monkey. The data set can be described thus: Physical dependence capacity in monkey assessed as precipitation of morphine withdrawal syndrome at 5 to 10 mg/kg. The note with it: in vivo. Type of data set: ADME, organism-based, Macaca mulatta. Details: dose 5-10 mg/kg.
Data set [17] deals with Rhesus monkey. The data set can be described thus: Toxicity in monkey assessed as piloerection at 10 mg/kg for 1 to 2 hrs. The data set is classed as organism-based, Macaca mulatta. The note with it: in vivo. The arrangement: dose 10 mg/kg.
The test system of data set [18] is Rhesus monkey. The data set is described as follows: Toxicity in monkey assessed as restlessness at 10 mg/kg for 1 to 2 hrs. Type of data set: organism-based, Macaca mulatta. The following applies: in vivo. Details: dose 10 mg/kg.
The test system of data set [19] is Mus musculus. The data set is described as follows: Toxicity in mouse at 20 to 40 mg/kg, sc. The data set is classed as organism-based. The arrangement: dose 20-40 mg/kg, route subcutaneous. The note with it: in vivo.
Data set [20] relates to Mus musculus. The data set is described as follows: Analgesic activity mouse at 20 to 40 mg/kg, sc by Eddy hot-plate assay. The data set is classed as functional, organism-based. The gist of the method: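 Mouse analgesia by the Eddy hot-plate assay with subcutaneous injection. The ED50 is expressed with 95% SE limits.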
For data set [21], the system named is Mus musculus. The data set is described as follows: Toxicity in mouse at 16 mg/kg, sc. The note with it: in vivo. The data set is classed as organism-based. Details: dose 16 mg/kg, route subcutaneous.
Data set [22] relates to Rhesus monkey. The data set is described as follows: Physical dependence capacity in monkey assessed as precipitation of morphine withdrawal syndrome at 0.5 to 16 mg/kg. The data set is classed as ADME, organism-based, Macaca mulatta. The arrangement: dose 0.5-16 mg/kg. The following applies: in vivo.
For data set [23], the system named is Rhesus monkey. The data set is described as follows: Toxicity in monkey at 16 mg/kg. Type of data set: organism-based, Macaca mulatta. The arrangement: dose 16 mg/kg. The following applies: in vivo.
Data set [24] deals with Rhesus monkey. The data set can be described thus: Physical dependence capacity in monkey assessed as single dose suppression of morphine withdrawal syndrome at 1 to 16 mg/kg. Type of data set: ADME, organism-based, Macaca mulatta. The arrangement: dose 1-16 mg/kg. The note with it: in vivo.
Data set [25] has as its system Rhesus monkey. The data set can be described thus: Physical dependence capacity in monkey assessed as single dose suppression of morphine withdrawal syndrome at 2.5 to 10 mg/kg. Type of data set: ADME, organism-based, Macaca mulatta. The arrangement: dose 2.5-10 mg/kg. The note with it: in vivo.
Data set [26] has as its system Rhesus monkey. The data set can be described thus: Toxicity in monkey assessed as head tremor at 10 mg/kg. The data set is classed as organism-based, Macaca mulatta. The arrangement: dose 10 mg/kg. The note with it: in vivo.
The subject of data set [27] is Rhesus monkey. The data set is described as follows: Toxicity in monkey assessed as gazing behavior at 10 mg/kg. Type of data set: organism-based, Macaca mulatta. The arrangement: dose 10 mg/kg. The note with it: in vivo.
In data set [28] the test system is Rhesus monkey. The data set is described as follows: Toxicity in monkey assessed as severe retching at 1 to 4 mg/kg for 24 hrs. Type of data set: organism-based, Macaca mulatta. The following applies: in vivo. The arrangement: dose 1-4 mg/kg.
For data set [29], the system named is Mus musculus. The data set can be described thus: Toxicity in mouse at 50 mg/kg, sc. The data set is classed as organism-based. Details: dose 50 mg/kg, route subcutaneous. The note with it: in vivo.
Data set [30] deals with Rhesus monkey. The data set can be described thus: Toxicity in monkey assessed as depression at 1 to 16 mg/kg for 24 hrs. Type of data set: organism-based, Macaca mulatta. The arrangement: dose 1-16 mg/kg. The following applies: in vivo.
The subject of data set [31] is Rhesus monkey. The data set is described as follows: Toxicity in monkey assessed as vomiting at 1 to 4 mg/kg for 24 hrs. Type of data set: organism-based, Macaca mulatta. The arrangement: dose 1-4 mg/kg. The following applies: in vivo.
[32] abbreviates: Mus musculus, sc, read-out: ED50.

The structures appear in SMILES notation. The source made the active and inactive calls. The calls are words filed in the database; no cut-off is given here.

As to `CCC[C@H]1[C@H]2Cc3ccc(O)cc3[C@]1(C)CCN2C` [listing 1 of 2 here], the Activity result in [1] is listed as “Toxic”. For the same compound, the 50% effective dose (ED50) was determined as 1.61 mg/kg in data set [2] (setting [32]) and 1.8 mg/kg in data set [3] (setting [32]).
Turning to `COc1ccc2c3c1O[C@H]1C(=O)CC[C@@]4(O)[C@@H](C2)N(C)CC[C@]314` [OXYCODONE], the 50% effect level in data set [4] (ED50) was put at a dose of 1.3 mg/kg.
Take `C=CCN1CC[C@]23c4c5ccc(O)c4O[C@H]2[C@@H](O)C=C[C@H]3[C@H]1C5.Cl` [NALORPHINE HYDROCHLORIDE]: the ED50 in data set [2] (setting [32]) was 36.4 mg/kg; in data set [3] (setting [32]) it was 4.8 mg/kg.
Regarding `CCC[C@H]1[C@H]2Cc3ccc(O)cc3[C@]1(C)CCN2C.O=C(O)C(O)c1ccccc1`, the Activity result in data set [5] is “Non-toxic”; in [6], “Toxic”; in [7] it was “Non-toxic”; in [8] it was “Non-toxic”; in data set [9], “Non-toxic”; in [10], “Toxic”. Besides, the Activity result in data set [11] was “Toxic”; in data set [12], “Toxic”; in data set [13], “Toxic”; in data set [14] it was “Non-toxic”; in [15] it was “Toxic”; in data set [16] it was “Non-toxic”. Besides, the Activity entry in [17], in data set [18] and in [19] was “Toxic” in each case. Besides, the results for the ED50 in data set [2] (setting [32]) and in [3] (setting [32]) were 1.1 mg/kg and 1.2 mg/kg, respectively.
Turning to `CN1CC[C@]23c4c5ccc(O)c4O[C@H]2[C@@H](O)C=C[C@H]3[C@H]1C5.Cl` [MORPHINE HYDROCHLORIDE], the results for the ED50 in data set [2] (setting [32]) and in [3] (setting [32]) were 1.2 mg/kg and 0.8 mg/kg, respectively.
With `CCC[C@H]1[C@H]2Cc3ccc(O)cc3[C@]1(C)CCN2C` [listing 2 of 2 here], the outcome in [20] was inactive.
In the case of `CCC[C@@H]1[C@H]2Cc3ccc(O)cc3[C@]1(C)CCN2C.Cl` (racemic), the 50% effective dose (ED50) in data set [2] came to 0.64 mg/kg; in data set [3] (setting [32]), 0.35 mg/kg. Also, the Activity result in data set [21], in [22] and in [23] was “Non-toxic” throughout.
For the compound `CCC[C@@H]1[C@H]2Cc3ccc(O)cc3[C@]1(C)CCN2C.Cl`, the Activity result in data set [24] is reported as “Toxic”; in data set [25], “Non-toxic”; in [26] it was “Toxic”; in [27], “Toxic”; in data set [28], “Toxic”; in [29], “Toxic”. For the same compound, the Activity entry in data set [30] and in data set [31] was “Toxic” throughout. The 50% effective dose (ED50) in data set [4] turned out to be 7.26 mg/kg; in data set [2], 0.3 mg/kg; in data set [3] it was 0.35 mg/kg.
As for `COc1ccc2c3c1O[C@H]1[C@@H](O)C=C[C@H]4[C@@H](C2)N(C)CC[C@@]341` [CODEINE], in data set [4], the ED50 is 21.4 mg/kg.
